Test results: ChEMBL document CHEMBL1177842, “New 6-amino-[1,2,4]triazolo[3,4-b][1,3,4]thiadiazines and [1,2,4]triazolo[3,4-b] [1,3,4]thiadiazin-6-ones: synthesis, characterization and antibacterial activity evaluation” (2010)
In brackets after ≈: the same amount, converted by molar mass. Activity calls are given as the source filed them. The rule behind the calls is not given here.

Columns and labels:
Assay type in all cases: functional
[1] = system: Acinetobacter baumannii; experiment: Antibacterial activity against Acinetobacter baumannii ATCC 19606 after 24 hrs by broth microdilution technique
Method in brief: (§1)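 MIC by broth microdilution following NCCLS recommendations. Strains were grown in Mueller-Hinton broth and the inoculum was 5 × 10^5 cfu in 1 mL. Compounds were dissolved in DMSO and serially diluted in tubes to final concentrations of 1024 down to 2 µg/mL. 24 h old inoculum was added. After 35 °C for 24 h, the MIC was the lowest concentration inhibiting visible growth. Tetracycline and ampicillin served as standards.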

[2] = system: Citrobacter freundii; experiment: Antibacterial activity against Citrobacter freundii […] after 24 hrs by broth microdilution technique; method in brief: as §1
[3] = system: Enterobacter cloacae; experiment: Antibacterial activity against Enterobacter cloacae ATCC 49141 after 24 hrs by broth microdilution technique; method in brief: as §1
[4] = system: Escherichia coli; experiment: Antibacterial activity against Escherichia coli ATCC 25922 after 24 hrs by broth microdilution technique; conditions: ATCC 25922, 24 h; method in brief: as §1
[5] = system: Pseudomonas aeruginosa; experiment: Antibacterial activity against Pseudomonas aeruginosa ATCC 9027 after 24 hrs by broth microdilution technique; method in brief: as §1
[6] = system: Enterococcus faecalis; experiment: Antibacterial activity against Enterococcus faecalis ATCC 29212 after 24 hrs by broth microdilution technique; conditions: ATCC 29212, 24 h; method in brief: as §1
[7] = system: Staphylococcus aureus; experiment: Antibacterial activity against Staphylococcus aureus ATCC 25923 after 24 hrs by broth microdilution technique; conditions: ATCC 25923, 24 h; method in brief: as §1
[8] = system: Staphylococcus epidermidis; experiment: Antibacterial activity against Staphylococcus epidermidis ATCC 14990 after 24 hrs by broth microdilution technique; conditions: ATCC 14990, 24 h; method in brief: as §1
[9] = system: Bacillus cereus; experiment: Antibacterial activity against Bacillus cereus ATCC 13061 after 24 hrs by broth microdilution technique; method in brief: as §1

| MIC ([1]; ATCC 19606, 24 h) [µg/mL] | MIC [2] [µg/mL] | MIC ([3]; ATCC 49141, 24 h) [µg/mL] | MIC [4] [µg/mL] | MIC ([5]; ATCC 9027, 24 h) [µg/mL] | MIC [6] [µg/mL] | MIC [7] [µg/mL] | MIC [8] [µg/mL] | MIC ([9]; ATCC 13061, 24 h) [µg/mL] | MIC [1] | MIC [5] | MIC [9] | Compound | MIC [3] |
| --- | --- | --- | --- | --- | --- | --- | --- | --- | --- | --- | --- | --- | --- |
| 128 (≈ 311 µM) | 512 (≈ 1240 µM) | 512 (≈ 1240 µM) | 1020 (≈ 2490 µM) | 512 (≈ 1240 µM) | 1020 (≈ 2490 µM) | 512 (≈ 1240 µM) | 512 (≈ 1240 µM) | 1020 (≈ 2490 µM) | – | – | – | Nn1c(S)nnc1-c1ccc(S(=O)(=O)c2ccc(Br)cc2)cc1 | – |
| 1020 (≈ 2200 µM) | 512 (≈ 1100 µM) | 512 (≈ 1100 µM) | 512 (≈ 1100 µM) | 64 (≈ 138 µM) | 1020 (≈ 2200 µM) | 64 (≈ 138 µM) | 512 (≈ 1100 µM) | 1020 (≈ 2200 µM) | – | – | – | O=c1[nH]n2c(-c3ccc(S(=O)(=O)c4ccc(Br)cc4)cc3)nnc2sc1=O | – |
| 256 (≈ 629 µM) | 512 (≈ 1260 µM) | 512 (≈ 1260 µM) | 128 (≈ 315 µM) | 128 (≈ 315 µM) | 512 (≈ 1260 µM) | 256 (≈ 629 µM) | 256 (≈ 629 µM) | 1020 (≈ 2520 µM) | – | – | – | O=C1CSc2nnc(-c3ccc(S(=O)(=O)c4ccc(Cl)cc4)cc3)n2N1 | – |
| 1020 (≈ 2180 µM) | 512 (≈ 1090 µM) | 1020 (≈ 2180 µM) | 64 (≈ 136 µM) | 256 (≈ 545 µM) | 512 (≈ 1090 µM) | 512 (≈ 1090 µM) | 512 (≈ 1090 µM) | 1020 (≈ 2180 µM) | – | – | – | Nn1c(SCC(=O)O)nnc1-c1ccc(S(=O)(=O)c2ccc(Br)cc2)cc1 | – |
| 256 (≈ 567 µM) | 512 (≈ 1130 µM) | 512 (≈ 1130 µM) | 128 (≈ 284 µM) | 128 (≈ 284 µM) | 1020 (≈ 2270 µM) | 1020 (≈ 2270 µM) | 1020 (≈ 2270 µM) | 1020 (≈ 2270 µM) | – | – | – | O=C1CSc2nnc(-c3ccc(S(=O)(=O)c4ccc(Br)cc4)cc3)n2N1 | – |

The next lines start with the compound.

| Compound | MIC ([1]; ATCC 19606, 24 h) [µg/mL] | MIC [2] [µg/mL] | MIC ([3]; ATCC 49141, 24 h) [µg/mL] | MIC [4] [µg/mL] | MIC ([5]; ATCC 9027, 24 h) [µg/mL] | MIC [6] [µg/mL] | MIC [7] [µg/mL] | MIC [8] [µg/mL] | MIC ([9]; ATCC 13061, 24 h) [µg/mL] | MIC [1] | MIC [5] | MIC [9] | MIC [3] |
| --- | --- | --- | --- | --- | --- | --- | --- | --- | --- | --- | --- | --- | --- |
| Nn1c(SCC(=O)O)nnc1-c1ccc(S(=O)(=O)c2ccccc2)cc1 | 1020 (≈ 2620 µM) | 512 (≈ 1310 µM) | 1020 (≈ 2620 µM) | 64 (≈ 164 µM) | 256 (≈ 656 µM) | 512 (≈ 1310 µM) | 256 (≈ 656 µM) | 128 (≈ 328 µM) | 1020 (≈ 2620 µM) | – | – | – | – |
| Nn1c(SCC(=O)Nc2ccccc2)nnc1-c1ccc(S(=O)(=O)c2ccc(Cl)cc2)cc1 | 1020 (≈ 2050 µM) | 512 (≈ 1020 µM) | 512 (≈ 1020 µM) | 128 (≈ 256 µM) | 32 (≈ 64 µM) | 1020 (≈ 2050 µM) | 128 (≈ 256 µM) | 256 (≈ 512 µM) | 1020 (≈ 2050 µM) | – | – | – | – |
| CC1(C)S[C@@H]2[C@H](NC(=O)[C@H](N)c3ccccc3)C(=O)N2[C@H]1C(=O)O [AMPICILLIN] | – | 2 (≈ 5.72 µM) | – | – | – | < 2 | < 2 | < 2 | – | inactive | inactive | inactive | inactive |
| O=S(=O)(c1ccc(Br)cc1)c1ccc(-c2nnc3n2N=C(Nc2ccccc2)CS3)cc1 | 512 (≈ 973 µM) | 512 (≈ 973 µM) | 512 (≈ 973 µM) | 256 (≈ 486 µM) | 256 (≈ 486 µM) | 1020 (≈ 1950 µM) | 1020 (≈ 1950 µM) | 1020 (≈ 1950 µM) | 512 (≈ 973 µM) | – | – | – | – |
| O=S(=O)(c1ccc(Cl)cc1)c1ccc(-c2nnc3n2N=C(Nc2ccccc2)CS3)cc1 | 512 (≈ 1060 µM) | 128 (≈ 266 µM) | 1020 (≈ 2120 µM) | 128 (≈ 266 µM) | 64 (≈ 133 µM) | 1020 (≈ 2120 µM) | 256 (≈ 531 µM) | 1020 (≈ 2120 µM) | 1020 (≈ 2120 µM) | – | – | – | – |
| Nn1c(SCC(=O)Nc2ccccc2)nnc1-c1ccc(S(=O)(=O)c2ccc(Br)cc2)cc1 | 1020 (≈ 1880 µM) | 1020 (≈ 1880 µM) | 256 (≈ 470 µM) | 256 (≈ 470 µM) | 128 (≈ 235 µM) | 1020 (≈ 1880 µM) | 64 (≈ 118 µM) | 256 (≈ 470 µM) | 512 (≈ 940 µM) | – | – | – | – |
| Nn1c(-c2ccc(S(=O)(=O)c3ccccc3)cc2)n[nH]c1=S | 512 (≈ 1540 µM) | 512 (≈ 1540 µM) | 512 (≈ 1540 µM) | 512 (≈ 1540 µM) | 512 (≈ 1540 µM) | 1020 (≈ 3080 µM) | 512 (≈ 1540 µM) | 128 (≈ 385 µM) | 1020 (≈ 3080 µM) | – | – | – | – |
| CN(C)[C@@H]1C(O)=C(C(N)=O)C(=O)[C@@]2(O)C(O)=C3C(=O)c4c(O)cccc4[C@@](C)(O)[C@H]3C[C@@H]12 [TETRACYCLINE] | 2 (≈ 4.5 µM) | 2 (≈ 4.5 µM) | – | 2 (≈ 4.5 µM) | 16 (≈ 36 µM) | 32 (≈ 72 µM) | < 2 | 32 (≈ 72 µM) | < 2 | – | – | – | inactive |
| O=C1CSc2nnc(-c3ccc(S(=O)(=O)c4ccccc4)cc3)n2N1 | 256 (≈ 687 µM) | 512 (≈ 1370 µM) | 512 (≈ 1370 µM) | 128 (≈ 344 µM) | 128 (≈ 344 µM) | 1020 (≈ 2750 µM) | 512 (≈ 1370 µM) | 32 (≈ 85.9 µM) | 1020 (≈ 2750 µM) | – | – | – | – |
| Nn1c(SCC(=O)O)nnc1-c1ccc(S(=O)(=O)c2ccc(Cl)cc2)cc1 | 1020 (≈ 2410 µM) | 512 (≈ 1210 µM) | 1020 (≈ 2410 µM) | 64 (≈ 151 µM) | 256 (≈ 603 µM) | 256 (≈ 603 µM) | 128 (≈ 301 µM) | 256 (≈ 603 µM) | 1020 (≈ 2410 µM) | – | – | – | – |
| CCOC(=O)C1Sc2nnc(-c3ccc(S(=O)(=O)c4ccc(Cl)cc4)cc3)n2NC1=O (configuration not stated) | 1020 (≈ 2140 µM) | 512 (≈ 1070 µM) | 512 (≈ 1070 µM) | 512 (≈ 1070 µM) | 128 (≈ 267 µM) | 1020 (≈ 2140 µM) | 1020 (≈ 2140 µM) | 1020 (≈ 2140 µM) | 1020 (≈ 2140 µM) | – | – | – | – |
| Nn1c(-c2ccc(S(=O)(=O)c3ccc(Cl)cc3)cc2)n[nH]c1=S | 128 (≈ 349 µM) | 512 (≈ 1400 µM) | 512 (≈ 1400 µM) | 1020 (≈ 2790 µM) | 128 (≈ 349 µM) | 1020 (≈ 2790 µM) | 512 (≈ 1400 µM) | 512 (≈ 1400 µM) | 1020 (≈ 2790 µM) | – | – | – | – |
